Experiments:
Conditions in all cases: 0.5 h
Aromatase [1] = target: T1, Aromatase (Homo sapiens, UniProt P11511); assay: Inhibition of human recombinant aromatase at 300 nM after 30 mins relative to control
T1 sequence (P11511 whole entry): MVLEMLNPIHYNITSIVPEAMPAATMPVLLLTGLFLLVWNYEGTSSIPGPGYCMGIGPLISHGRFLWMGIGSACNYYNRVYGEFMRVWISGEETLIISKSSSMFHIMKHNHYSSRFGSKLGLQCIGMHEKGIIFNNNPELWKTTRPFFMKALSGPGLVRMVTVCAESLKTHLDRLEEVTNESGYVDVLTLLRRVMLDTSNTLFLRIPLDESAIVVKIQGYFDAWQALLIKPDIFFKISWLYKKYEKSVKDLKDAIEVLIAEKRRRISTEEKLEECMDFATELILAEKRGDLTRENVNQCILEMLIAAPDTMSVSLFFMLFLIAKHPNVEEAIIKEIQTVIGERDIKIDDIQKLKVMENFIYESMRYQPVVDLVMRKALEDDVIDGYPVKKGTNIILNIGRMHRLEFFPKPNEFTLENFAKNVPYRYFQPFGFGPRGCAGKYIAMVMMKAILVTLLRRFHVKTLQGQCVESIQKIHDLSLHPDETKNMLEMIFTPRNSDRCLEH
Outline: (§1)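 Human recombinant aromatase (CYP19) expressed in insect cells via baculovirus; fluorogenic substrate methoxy-4-trifluoromethylcoumarin, 3 µM in the reaction. Compounds in acetone, serially diluted 1:3 in NADPH-cofactor buffer. Reaction started with prewarmed enzyme–substrate mix, 30 min at 37 °C. Fluorescence read at 409 nm excitation / 530 nm emission. Blank lacks enzyme. Inhibition as % of no-inhibitor control; mean ± SD, n = 4; Student t test.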

Aromatase [2] = target: T1, Aromatase; assay: Inhibition of human recombinant aromatase at 3 uM after 30 mins relative to control; outline: as §1
Aromatase [3] = target: T1, Aromatase; assay: Inhibition of human recombinant aromatase at 10 uM after 30 mins relative to control; outline: as §1
Aromatase [4] = target: T1, Aromatase; assay: Inhibition of human recombinant aromatase at 1 uM after 30 mins relative to control; outline: as §1

inhibition at 0.3 µM (Aromatase [1]) | inhibition at 3 µM (Aromatase [2]) | inhibition at 10 µM (Aromatase [3]) | inhibition at 1 µM (Aromatase [4]) | Structure (SMILES)
9% | 4.1% | 4.8% | 2.2% | COc1cc2c(cc1C(C)C)CC[C@H]1C(C)(C)CCC[C@]21C
16.2% | 18.6% | 19.8% | 19.7% | COc1cc2c(cc1C(C)C)C=C[C@@H]1C(C)(C)CCC[C@]21C
15.2% | 18.4% | 19.7% | 15.9% | COc1cc2c(cc1C(C)C)CC[C@@H]1C(C)(C)CCC[C@]21C
< 0% | 6.7% | 19.8% | 18.1% | COc1cc2c(cc1C(C)C)C(=O)C[C@H]1C(C)(C)CCC[C@]21C
20.7% | 23.9% | 19.5% | 28.7% | COc1cc2c(cc1C(C)C)C(=O)C[C@@H]1C(C)(C)CCC[C@]21C
89.3% | 83.8% | 92.5% | 91.1% | N#Cc1ccc(C(c2ccc(C#N)cc2)n2cncn2)cc1 [LETROZOLE]

Structure (SMILES) | inhibition at 0.3 µM (Aromatase [1]) | inhibition at 3 µM (Aromatase [2]) | inhibition at 10 µM (Aromatase [3]) | inhibition at 1 µM (Aromatase [4])
CC(C)c1cc(C=O)c([C@@]2(C)CCCC(C)(C)[C@@H]2C=O)cc1O | 5.9% | 3.3% | 9.2% | < 0%
CC(C)c1cc(C=O)c([C@@]2(C)CCCC(C)(C)[C@H]2C=O)cc1O | 22.2% | 24.9% | 25.1% | 24.5%
CC(=O)N1CCN(c2ccc(OC[C@H]3CO[C@](Cn4ccnc4)(c4ccc(Cl)cc4Cl)O3)cc2)CC1 [KETOCONAZOLE] | 81.7% | 87.5% | 87.9% | 84.2%
CC(C)c1cc(C=O)c2c(c1O)[C@H](O)[C@H]1C(C)(C)CCC[C@]21C [STANDISHINAL] | 1.1% | 6.7% | 23.7% | 10.3%
